# Sampled rows, rich in hits. Any-hit rate of the full collection: about 2.3%.
# MC4R ag barr – agonists of human melanocortin 4 receptor (MC4R) beta-arrestin; P32245; activation, % at 8.9 µM; U2OS MC4R beta-arrestin complementation, luminescence; percent of melanotan II response, DMSO zero; hit rate 0.98% among 360,000;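 active means activation above a per-plate cutoff, the mean activation of sample wells on that plate plus 3 SD, cut at about 8% in these data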
# Target sequence (P32245 whole entry, looked up): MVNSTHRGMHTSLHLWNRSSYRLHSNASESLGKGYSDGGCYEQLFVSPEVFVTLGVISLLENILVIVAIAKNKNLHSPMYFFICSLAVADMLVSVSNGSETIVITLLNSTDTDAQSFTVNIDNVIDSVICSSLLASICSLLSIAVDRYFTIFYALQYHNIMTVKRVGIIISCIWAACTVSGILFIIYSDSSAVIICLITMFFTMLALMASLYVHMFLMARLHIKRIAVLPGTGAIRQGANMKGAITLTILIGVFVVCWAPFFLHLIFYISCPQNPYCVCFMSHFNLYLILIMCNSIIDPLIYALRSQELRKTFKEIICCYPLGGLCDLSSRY
# MsrA inhibitor – inhibitors of bovine MsrA. purified bovine MsrA, absorbance read-out. AID 651718. inhibition, % at 15.5 µM. hit rate 0.75% among 360,000;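 further: 0% = vehicle wells with enzyme and 100% = reference inhibitor wells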
# MC4R antag cAMP – antagonists of human melanocortin 4 receptor (MC4R) | MC4R-expressing cells, MTII-stimulated cAMP, LANCE TR-FRET | inhibition, % at 6.5 µM | hit rate 0.48% among 360,000;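 active means inhibition above its plate's cutoff, the mean of tested wells on that plate plus 3 SD, cut at about 29% in these data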;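 further: 0% = Melanotan II alone and 100% = Melanotan II plus saturating MCL0020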
#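 Material – human MC4R-expressing U2OS cells · Repeats – no replicates · Detection – TR-FRET with Eu-cAMP and labeled anti-cAMP, 671 nm · Times – compound 30 min, challenge 1 h, detection 1 h · Compound – single nominal compound dose of 6.5 µM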
# MsrA act – activators of bovine methionine sulfoxide reductase A. activation, % at 10.6 µM. AID 602163. hit rate 0.3% among 360,000. purified bovine MsrA, absorbance read-out; in the data active means activation above about 7.5%;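 further: 0% = vehicle and 100% = reference activator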
# MsrA inh confirm – confirmation of bovine MsrA inhibitors. shares compounds with MsrA inhibitor. purified bovine MsrA, absorbance read-out. inhibition, % at 15.5 µM. hit rate 41% among 2,300;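 further: coupled to thioredoxin reductase with NADPH and selenocystamine and DMSO as substrate; 0% = vehicle only and 100% = full effect of reference inhibitor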
# An asterisk follows results filed as active; x = not tested or not shown. Unless noted, no stated cut-off is given here; in the data, active means inhibition above about 4.5%; inactive means the rest.
SMILES,MC4R ag barr,MsrA inhibitor,MC4R antag cAMP,MsrA act,MsrA inh confirm
O=C(O)CCN1C(=O)c2ccccc2C1=O,3,-2,16,1,x
COc1ccc(/C=N/NC(=S)Nc2ccccc2)cc1,-2,4.9*,-6,-8,4
COc1ccc(/C=N/NC(=O)c2cc(-c3ccccc3)nc3ccccc23)cc1O,-3,2,-1,-4,x
Cc1ccc(Sc2ncccc2/C=N/O)cc1,-2,1,9,-4,x
CN(C)c1ccc(C(=O)Nc2nnc(C3=COCCO3)o2)cc1,-2,5.1*,1,-10,4
O=C(O)c1ccc(N/N=C/c2ccncc2)cc1,-3,5.7*,-23,-6,4
CCc1nccn1C(=O)c1cnn2c(C(F)F)cc(-c3ccc(C)cc3)nc12,-3,4.8*,3,-9,26*
CCN(CC)CCN1C(=O)C(=O)/C(=C(/O)c2ccc(C)cc2)C1c1cccnc1 (stereo unspecified),-1,5.9*,3,-3,0
O=C(NCCN1C(=O)S/C(=C\c2ccc(OC(F)F)cc2)C1=O)c1cnccn1,-1,5.1*,-23,-7,2
COc1cc(NC(=O)COc2ccccc2)ccc1NC(=O)c1ccco1,1,1,4,-5,x
CCCCC(=O)N1CCN(c2nc3ccc(OCC)cc3s2)CC1,0,0,20,0,x
O=C(O)c1ccc(N2C(=O)CC(SC(=NCc3ccc4c(c3)OCO4)Nc3ccc(F)cc3)C2=O)cc1 (stereo unspecified),3,0,13,-2,x
Cc1ccccc1-c1n[nH]c(=S)n1/N=C/C=C/c1ccco1,-3,4.7*,5,0,5
CN(C)Cc1ccccc1,x,0,x,x,x
CCOc1ccc2nc(N3C(=O)CNC3=S)sc2c1,-4,7.3*,-9,-5,4.6*
CC1CCN(C(=O)c2ccc3c(c2NCCO)C(=O)c2ccccc2C3=O)CC1,-5,2,-12,2,x
O=C(N/N=C/c1cc([N+](=O)[O-])ccc1O)C1CC1,-5,5.4*,-1,-5,3
CC1CC(C)C[N+](=C2C=C(N3CCCC3)CC(C)(C)C2)C1 (stereo unspecified),-1,5.8*,-4,-10,4
COc1ccc(S(=O)(=O)Oc2cccc(/C=N/N=C3/NC(=O)C(CC(=O)O)S3)c2)cc1 (stereo unspecified),-1,5.2*,10,-3,2
Cc1cc(=O)[nH]c(SCC(=O)NCc2ccc3c(c2)OCO3)n1,0,-1,-6,-10,x
O=[N+]([O-])c1ccc(Nc2ccccc2)c2nonc12,-3,5.8*,-7,4,4
CC1=C(C#N)C(=O)NC(=O)/C1=C\c1ccc(-c2ccc(C)cc2[N+](=O)[O-])o1,-2,9.2*,1,-5,4
CN(C)CCCN1C(=O)C(=O)/C(=C(/O)c2ccncc2)C1c1cccnc1 (stereo unspecified),1,6.6*,-2,-1,2
Cc1ccc[n+](/C(=C\C(=C=[N-])C#N)C(=O)c2ccc(Cl)cc2)c1,-1,4.8*,-5,-6,5.0*
CC1CN(c2ncc(/C=N/NC(=O)c3ccccc3O)s2)CC(C)O1 (stereo unspecified),-3,6.4*,4,-5,5.7*
SMILES,MC4R ag barr,MsrA inhibitor,MC4R antag cAMP,MsrA act,MsrA inh confirm
O=C(C1CCN(S(=O)(=O)c2ccccc2)CC1)N1CCc2ccccc21,-4,0,3,-3,x
COc1cc(/C=N/n2c(C)nc3ccccc3c2=O)ccc1O,-1,5.4*,19,-3,3
CCn1c(/C=C/c2ccc(O)cc2)nc2ccccc2c1=O,0,5.3*,3,-7,4.8*
CC1CC(C)CN(C(=O)c2cc3cc(Br)cc(Br)c3o2)C1 (stereo unspecified),-1,5.4*,-7,-6,3
Nc1ccc(-c2nc3ccc(N)cc3s2)cc1,-3,5.6*,0,-7,7.5*
CN(C)/C=C(\C=O)c1cccc(Cl)c1,0,0,11,-4,x
Cc1ccc(/C=N/NC(=O)CSc2nnc(-c3ccc(Cl)cc3)n2-c2ccccc2)o1,0,1,3,-2,x
O=C1NC(N2CCOCC2)=N/C1=C/c1ccc2c(c1)OCO2,0,4.9*,-34,-4,3
O=C(Nc1cccc(C(=O)O)c1)/C(=C\c1ccc2c(c1)OCO2)NC(=O)c1ccccc1Cl,-2,5.5*,11,-3,3
CN1C2CCC1/C(=C\c1ccc(F)cc1)C(=O)/C2=C/c1ccc(F)cc1,3,0,7,-6,x
NC1=NC(=O)/C(=C/c2cn(CCC(=O)O)nc2-c2ccc(F)cc2)S1,-1,5.0*,-4,-6,3
CC(=O)Nc1cc(-c2cccc(NS(C)(=O)=O)c2)cn2c(-c3ccc(F)c(Cl)c3)cnc12,2,1,17,-1,x
CCOc1cc(N2CCOCC2)c(OCC)cc1NC(=O)Cn1nc(C)c([N+](=O)[O-])c1C,-4,1,8,-3,x
CCOC(=O)c1cnc(/N=C/N(C)C)s1,2,5.0*,3,-5,4
Cc1ccc(C)c(NS(=O)(=O)c2cc(C(=O)NCc3ccco3)ccc2C)c1,1,0,2,-4,x
CC(=O)c1cnc(Nc2ccccc2)s1,-1,5,8,-2,x
CCCSC1=C(C#N)C(c2ccc(Cl)cc2Cl)CC(=O)N1 (stereo unspecified),5,0,5,-2,x
CC1(C)Cc2nc(N3CCCC3)c(C#N)cc2CO1,-1,8.7*,-5,-11,5.4*
COc1cc(Cl)c(C)cc1NC(=O)COc1ccccc1[N+](=O)[O-],0,-1,0,2,x
COc1ccc(C(=O)N/N=C/c2ccc(SC)cc2)cc1,1,5.2*,9,-6,5.9*
C=CCSc1nnc(NC(=O)CCNC(=O)c2ccco2)s1,-1,0,10,0,x
O=C(NCC(c1ccco1)N1CCCCC1)c1ccc([N+](=O)[O-])s1 (stereo unspecified),2,6.0*,7,-1,4
COc1ccc(/C=N/Nc2nc3ccccc3o2)cc1O,0,3,-3,-9,x
Cc1ccccc1CN1CCN(Cc2cc(=O)c3ccccc3[nH]2)CC1CCO (stereo unspecified),-1,2,4,-3,x
C[C@@H](NC(=O)c1coc(=O)c(Br)c1)c1ccccc1,0,4.8*,-1,-3,4.8*
COc1ccc(/C=C(\C#N)C(=O)NC(C)c2ccccc2)cc1O (stereo unspecified),-2,4.9*,-1,-6,3
CCc1cn(S(=O)(=O)c2ccccc2OC)nc1N,0,x,4,-5,x
O=C1NC(=S)N/C1=C/c1cccn1-c1ccc([N+](=O)[O-])cc1,-3,5.1*,-12,-10,1
O=c1[nH][nH]cc1C=Nc1ccccc1O,5,2,1,-11,x

# Screening data: PubChem BioAssay, The Scripps Research Institute Molecular Screening Center
